# Reference: ChEMBL document CHEMBL3596194, “Design, synthesis and biological evaluation of bivalent benzoxazolone and benzothiazolone ligands as potential anti-inflammatory/analgesic agents” (Bioorg Med Chem, 2015)
# The source made the active and inactive calls. The rule behind the calls is not given here.
# Target: T1, Nitric oxide synthase, inducible (Mus musculus) (UniProt P29477)
# T1 sequence (whole entry): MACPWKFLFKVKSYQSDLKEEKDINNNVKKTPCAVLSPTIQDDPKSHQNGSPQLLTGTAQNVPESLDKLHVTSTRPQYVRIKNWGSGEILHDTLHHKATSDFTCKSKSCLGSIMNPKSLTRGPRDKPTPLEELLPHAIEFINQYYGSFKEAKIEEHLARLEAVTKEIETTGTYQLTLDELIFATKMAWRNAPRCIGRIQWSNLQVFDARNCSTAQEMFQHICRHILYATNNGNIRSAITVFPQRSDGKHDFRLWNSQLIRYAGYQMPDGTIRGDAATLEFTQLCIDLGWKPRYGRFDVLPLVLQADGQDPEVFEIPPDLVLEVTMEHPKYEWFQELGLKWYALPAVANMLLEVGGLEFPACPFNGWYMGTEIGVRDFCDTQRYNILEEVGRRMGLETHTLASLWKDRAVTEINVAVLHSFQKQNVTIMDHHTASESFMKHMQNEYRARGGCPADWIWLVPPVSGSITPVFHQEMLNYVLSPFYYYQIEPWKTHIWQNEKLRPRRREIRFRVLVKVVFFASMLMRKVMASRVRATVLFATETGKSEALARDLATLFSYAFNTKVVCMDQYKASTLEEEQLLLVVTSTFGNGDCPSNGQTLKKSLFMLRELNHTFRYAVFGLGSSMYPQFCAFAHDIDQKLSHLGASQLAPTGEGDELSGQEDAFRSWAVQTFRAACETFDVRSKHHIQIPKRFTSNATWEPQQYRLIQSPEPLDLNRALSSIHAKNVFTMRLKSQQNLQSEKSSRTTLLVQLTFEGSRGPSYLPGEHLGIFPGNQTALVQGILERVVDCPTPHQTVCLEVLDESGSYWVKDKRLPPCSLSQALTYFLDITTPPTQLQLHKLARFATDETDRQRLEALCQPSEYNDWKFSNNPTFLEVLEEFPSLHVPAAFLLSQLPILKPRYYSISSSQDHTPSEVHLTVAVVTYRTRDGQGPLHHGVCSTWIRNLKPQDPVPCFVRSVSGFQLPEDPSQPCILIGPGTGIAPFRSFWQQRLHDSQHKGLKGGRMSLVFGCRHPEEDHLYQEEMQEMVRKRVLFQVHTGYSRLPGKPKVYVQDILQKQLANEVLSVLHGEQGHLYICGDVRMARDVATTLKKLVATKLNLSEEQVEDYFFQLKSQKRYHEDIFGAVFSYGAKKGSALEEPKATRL
# Experiment: Antiinflammatory activity in mouse RAW264.7 cells assessed as inhibition of LPS-induced iNOS activity up to 25 ug/ml incubated for 30 mins prior to LPS challenge measured after 24 hrs by Griess assay
# Type: cell-based
# Details: not given
# Outline: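 RAW264.7 macrophages seeded at 50,000 cells/well and grown 24 h to ≥75% confluency. Compounds in serum-free medium added 30 min before LPS (5 μg/mL), then 24 h incubation. Nitrite in the supernatant measured with Griess reagent.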
row,Structure (SMILES),inhibition
1,O=c1sc2ccccc2n1CCCCN1CCN(CCCCn2c(=O)sc3ccccc32)CC1,inactive
2,O=c1sc2ccccc2n1CCN1CCN(CCn2c(=O)sc3ccccc32)CC1,inactive
3,O=c1oc2ccccc2n1CCCN1CCN(CCCn2c(=O)oc3ccccc32)CC1,inactive

# Further lines, results first:
row,inhibition,Structure (SMILES)
1,inactive,O=c1oc2ccccc2n1CCCCN1CCN(CCCCn2c(=O)oc3ccccc32)CC1
2,inactive,O=c1sc2ccccc2n1CCCCN1CCN(CCn2c(=O)sc3ccccc32)CC1

# Test system: not listed separately
# Experiment: Antiinflammatory activity in human SW1353 cells assessed as inhibition of PMA-induced NF-kappaB activity incubated for 30 mins prior to PMA challenge measured after 8 hrs by luciferase reporter gene assay
# Type: cell-based
# Details: not given
# Outline: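 SW1353 cells in DMEM/F12 with 10% FBS, electroporated with NF-κB luciferase plasmid (160 V, one 70-ms pulse), plated at 1.25 × 10⁵ cells/well. After 24 h, graded compound concentrations added 30 min before PMA 70 ng/mL, then 8 h incubation. Luciferase read-out, % inhibition versus vehicle, IC50 from dose curves. Sp-1 reporter served as nonspecific control.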
row,Structure (SMILES),IC50
1,O=c1sc2ccccc2n1CCCCN1CCN(CCCCn2c(=O)sc3ccccc32)CC1,2.28 µM
2,O=c1oc2ccccc2n1CCCN1CCN(CCCn2c(=O)oc3ccccc32)CC1,4.91 µM

# Test system: SW1353
# Experiment: Antiinflammatory activity in human SW1353 cells assessed as inhibition of PMA-induced NF-kappaB activity up to 25 ug/ml incubated for 30 mins prior to PMA challenge measured after 8 hrs by luciferase reporter gene assay
# Type: cell-based
# Details: not given
# Outline: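 SW1353 chondrosarcoma cells grown in DMEM/F12 with 10% FBS at 37 °C, 5% CO2. Cells electroporated with an NF-κB luciferase plasmid (50 μg/mL, 160 V, one 70-ms pulse) and plated at 1.25 × 10⁵ cells/well. After 24 h, compound was added 30 min before PMA (70 ng/mL), then 8 h incubation. Luciferase read-out as % inhibition vs vehicle; IC50 from dose curves. Sp-1 served as a counter-screen.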
row,Structure (SMILES),inhibition
1,O=c1oc2ccccc2n1CCCCN1CCN(CCCCn2c(=O)oc3ccccc32)CC1,inactive
2,O=c1sc2ccccc2n1CCN1CCN(CCn2c(=O)sc3ccccc32)CC1,inactive
3,O=c1sc2ccccc2n1CCCCN1CCN(CCn2c(=O)sc3ccccc32)CC1,inactive

# Test system: not listed separately
# Experiment: Cytotoxicity against pig LLC-PK11 cells up to 25 ug/ml after 48 hrs by neutral red assay relative to control
# Type: cell-based, Sus scrofa
# Details: llc-pk11, 48 h
# Outline: (§1)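 Cells grown in RPMI-1640 with 10% bovine calf serum and amikacin at 37 °C, 5% CO2. Seeded at 25,000 cells/well and grown 24 h, then exposed 48 h to samples diluted in serum-free medium. Viability by Neutral Red; % decrease vs vehicle; IC50 from dose curves. Triplicate runs, mean reported; doxorubicin as positive control.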
row,Structure (SMILES),Activity
1,O=c1sc2ccccc2n1CCCCN1CCN(CCCCn2c(=O)sc3ccccc32)CC1,Non-toxic
2,O=c1oc2ccccc2n1CCCCN1CCN(CCCCn2c(=O)oc3ccccc32)CC1,Non-toxic
3,O=c1sc2ccccc2n1CCN1CCN(CCn2c(=O)sc3ccccc32)CC1,Non-toxic
4,O=c1oc2ccccc2n1CCCN1CCN(CCCn2c(=O)oc3ccccc32)CC1,Non-toxic
5,O=c1sc2ccccc2n1CCCCN1CCN(CCn2c(=O)sc3ccccc32)CC1,Non-toxic

# Test system: Vero
# Experiment: Cytotoxicity against African green monkey Vero cells up to 25 ug/ml after 48 hrs by neutral red assay relative to control
# Type: cell-based
# Details: chlorocebus sabaeus
# Outline: as §1
row,Structure (SMILES),Activity
1,O=c1sc2ccccc2n1CCCCN1CCN(CCCCn2c(=O)sc3ccccc32)CC1,Non-toxic
2,O=c1oc2ccccc2n1CCCCN1CCN(CCCCn2c(=O)oc3ccccc32)CC1,Non-toxic
3,O=c1sc2ccccc2n1CCN1CCN(CCn2c(=O)sc3ccccc32)CC1,Non-toxic
4,O=c1oc2ccccc2n1CCCN1CCN(CCCn2c(=O)oc3ccccc32)CC1,Non-toxic
5,O=c1sc2ccccc2n1CCCCN1CCN(CCn2c(=O)sc3ccccc32)CC1,Non-toxic

# Test system: SK-OV-3
# Experiment: Cytotoxicity against human SKOV3 cells up to 25 ug/ml after 48 hrs by neutral red assay relative to control
# Type: cell-based
# Details: sk-ov-3, 48 h
# Outline: as §1
row,Structure (SMILES),Activity
1,O=c1sc2ccccc2n1CCCCN1CCN(CCCCn2c(=O)sc3ccccc32)CC1,Non-toxic
2,O=c1oc2ccccc2n1CCCCN1CCN(CCCCn2c(=O)oc3ccccc32)CC1,Non-toxic
3,O=c1sc2ccccc2n1CCN1CCN(CCn2c(=O)sc3ccccc32)CC1,Non-toxic
4,O=c1oc2ccccc2n1CCCN1CCN(CCCn2c(=O)oc3ccccc32)CC1,Non-toxic
5,O=c1sc2ccccc2n1CCCCN1CCN(CCn2c(=O)sc3ccccc32)CC1,Non-toxic

# Test system: BT-549
# Experiment: Cytotoxicity against human BT549 cells up to 25 ug/ml after 48 hrs by neutral red assay relative to control
# Type: cell-based
# Details: bt-549, 48 h
# Outline: as §1
row,Structure (SMILES),Activity
1,O=c1sc2ccccc2n1CCCCN1CCN(CCCCn2c(=O)sc3ccccc32)CC1,Non-toxic
2,O=c1oc2ccccc2n1CCCCN1CCN(CCCCn2c(=O)oc3ccccc32)CC1,Non-toxic
3,O=c1sc2ccccc2n1CCN1CCN(CCn2c(=O)sc3ccccc32)CC1,Non-toxic
4,O=c1oc2ccccc2n1CCCN1CCN(CCCn2c(=O)oc3ccccc32)CC1,Non-toxic
5,O=c1sc2ccccc2n1CCCCN1CCN(CCn2c(=O)sc3ccccc32)CC1,Non-toxic

# Test system: KB
# Experiment: Cytotoxicity against human KB cells up to 25 ug/ml after 48 hrs by neutral red assay relative to control
# Type: cell-based
# Details: not given
# Outline: as §1
row,Structure (SMILES),Activity
1,O=c1sc2ccccc2n1CCCCN1CCN(CCCCn2c(=O)sc3ccccc32)CC1,Non-toxic
2,O=c1oc2ccccc2n1CCCCN1CCN(CCCCn2c(=O)oc3ccccc32)CC1,Non-toxic
3,O=c1sc2ccccc2n1CCN1CCN(CCn2c(=O)sc3ccccc32)CC1,Non-toxic
4,O=c1oc2ccccc2n1CCCN1CCN(CCCn2c(=O)oc3ccccc32)CC1,Non-toxic
5,O=c1sc2ccccc2n1CCCCN1CCN(CCn2c(=O)sc3ccccc32)CC1,Non-toxic

# Test system: SK-MEL
# Experiment: Cytotoxicity against human SK-MEL cells up to 25 ug/ml after 48 hrs by neutral red assay relative to control
# Type: cell-based
# Details: not given
# Outline: as §1
row,Structure (SMILES),Activity
1,O=c1sc2ccccc2n1CCCCN1CCN(CCCCn2c(=O)sc3ccccc32)CC1,Non-toxic
2,O=c1oc2ccccc2n1CCCCN1CCN(CCCCn2c(=O)oc3ccccc32)CC1,Non-toxic
3,O=c1sc2ccccc2n1CCN1CCN(CCn2c(=O)sc3ccccc32)CC1,Non-toxic
4,O=c1oc2ccccc2n1CCCN1CCN(CCCn2c(=O)oc3ccccc32)CC1,Non-toxic
5,O=c1sc2ccccc2n1CCCCN1CCN(CCn2c(=O)sc3ccccc32)CC1,Non-toxic
